Results on six compounds are retold here after ChEMBL document CHEMBL4814034, “Discovery of N-amido-phenylsulfonamide derivatives as novel microsomal prostaglandin E2 synthase-1 (mPGES-1) inhibitors” (Bioorg Med Chem Lett, 2021).

Bounds are passed on as bounds.

One series relates to A549. The experiment in a line: Cytotoxicity against human A549 cells assessed as cell viability incubated for 24 hrs in presence of IL-1beta by MTT assay. The format is cell-based. As to conditions: a549, 24 h. Put shortly:
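A549 cells exposed to compounds at 1 µM with interleukin-1β (1 ng/mL) for 24 h; viability read by MTT assay.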
(In general: Tetrazolium assays rely on reduction of a dye to a coloured formazan, in cell work by metabolically active cells.)

The target of another series is CYP2D6 (Homo sapiens, UniProt P10635). The experiment in a line: Inhibition of CYP2D6 in human liver microsomes assessed as enzyme remaining activity at 10 uM using bufuralol as substrate incubated for 20 mins in presence of NADPH by LC-MS/MS analysis relative to control. The format is ADME. As to conditions: probe bufuralol, read-out: Activity. Put shortly: (§1)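 CYP1A2, 2C9, 2C19, 2D6 and 3A4 activities measured with each compound at 10 µM; result given as % of control activity.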
Sequence of CYP2D6 (P10635 whole entry): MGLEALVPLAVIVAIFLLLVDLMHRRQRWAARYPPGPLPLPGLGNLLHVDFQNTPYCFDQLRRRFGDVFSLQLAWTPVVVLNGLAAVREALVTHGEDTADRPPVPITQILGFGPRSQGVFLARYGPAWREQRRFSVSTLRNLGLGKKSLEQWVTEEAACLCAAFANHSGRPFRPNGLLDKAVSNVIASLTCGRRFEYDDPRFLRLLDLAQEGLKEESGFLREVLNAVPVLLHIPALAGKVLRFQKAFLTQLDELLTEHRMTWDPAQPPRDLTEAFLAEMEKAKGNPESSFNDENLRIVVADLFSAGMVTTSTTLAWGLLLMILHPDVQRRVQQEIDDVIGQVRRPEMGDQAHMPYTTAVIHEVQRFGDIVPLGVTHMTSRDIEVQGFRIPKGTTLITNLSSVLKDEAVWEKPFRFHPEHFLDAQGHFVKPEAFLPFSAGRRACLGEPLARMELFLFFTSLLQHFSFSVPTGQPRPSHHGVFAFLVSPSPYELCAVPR
(In general: Liver microsomes are a subcellular fraction often used to study metabolism.)

A further series has as its target CYP2C9 (Homo sapiens, UniProt P11712). The experiment in a line: Inhibition of CYP2C9 in human liver microsomes assessed as enzyme remaining activity at 10 uM using diclofenac as substrate incubated for 20 mins in presence of NADPH by LC-MS/MS analysis relative to control. The series is classed as ADME. Conditions: probe diclofenac, read-out: Activity. Put shortly:
as §1

Another series addresses T1, CYP1A2 (Homo sapiens, UniProt P05177).
T1 sequence (P05177 whole entry): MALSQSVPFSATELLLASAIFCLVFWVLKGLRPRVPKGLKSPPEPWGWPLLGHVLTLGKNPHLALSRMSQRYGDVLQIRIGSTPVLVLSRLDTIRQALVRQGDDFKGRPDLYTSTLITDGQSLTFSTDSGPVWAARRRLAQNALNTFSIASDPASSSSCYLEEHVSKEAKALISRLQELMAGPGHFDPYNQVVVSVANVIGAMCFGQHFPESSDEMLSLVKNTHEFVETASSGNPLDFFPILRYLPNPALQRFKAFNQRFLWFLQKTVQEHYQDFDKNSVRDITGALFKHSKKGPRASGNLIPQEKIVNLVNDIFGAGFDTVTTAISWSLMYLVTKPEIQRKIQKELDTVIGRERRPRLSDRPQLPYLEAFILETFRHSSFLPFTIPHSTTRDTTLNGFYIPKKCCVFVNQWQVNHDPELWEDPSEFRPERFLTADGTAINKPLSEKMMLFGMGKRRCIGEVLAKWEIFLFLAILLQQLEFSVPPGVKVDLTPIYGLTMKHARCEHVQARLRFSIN
The experiment in a line: Inhibition of CYP1A2 in human liver microsomes assessed as enzyme remaining activity at 10 uM using phenacetin as substrate incubated for 20 mins in presence of NADPH by LC-MS/MS analysis relative to control. As to conditions: probe phenacetin, read-out: Activity. The format is ADME. Put shortly: as §1

Series [1] can be described thus: Stability in human plasma assessed as parent compound remaining at 10 uM after 30 mins by UPLC-MS analysis. The series is classed as ADME, cell-free. As to conditions: read-out: Stabilty. Put shortly:
(§2)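 Compounds at 10 µM incubated in human or rat plasma; % remaining after 30 min reported.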

Series [2] addresses Voltage-gated inwardly rectifying potassium channel KCNH2 (Homo sapiens, UniProt Q12809). As to the kind of experiment: Binding affinity to human ERG.
Series [3] deals with T2, Prostaglandin E synthase (Homo sapiens, UniProt O14684).
T2 sequence (O14684 whole entry): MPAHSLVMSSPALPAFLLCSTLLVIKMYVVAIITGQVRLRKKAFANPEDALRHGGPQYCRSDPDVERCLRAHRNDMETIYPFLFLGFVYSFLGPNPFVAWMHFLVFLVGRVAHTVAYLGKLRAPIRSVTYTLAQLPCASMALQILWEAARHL
The experiment in a line: Inhibition of mPGES-1 in human A549 cells assessed as reduction in IL-1beta stimulated PGE2 production incubated for 24 hrs by EIA. The series is classed as cell-based.

Series [4] in a line: Stability in rat plasma assessed as parent compound remaining at 10 uM after 30 mins by UPLC-MS analysis. The series is classed as ADME, cell-free. As to conditions: read-out: Stabilty. Put shortly:
as §2

Series [5] deals with T3, Prostaglandin E synthase (Mus musculus, UniProt Q9JM51).
T3 sequence (Q9JM51 whole entry): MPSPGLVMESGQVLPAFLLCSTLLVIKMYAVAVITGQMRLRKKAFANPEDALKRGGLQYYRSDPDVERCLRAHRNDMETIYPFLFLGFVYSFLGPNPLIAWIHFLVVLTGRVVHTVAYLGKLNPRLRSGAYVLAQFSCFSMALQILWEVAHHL
The experiment in a line: Inhibition of mPGES-1 in mouse RAW264.7 cells assessed as reduction in LPS-stimulated PGE2 production. The format is cell-based.

A further series deals with CYP3A4 (Homo sapiens, UniProt P08684). As to the kind of experiment: Inhibition of CYP3A4 in human liver microsomes assessed as enzyme remaining activity at 10 uM using testosterone as substrate incubated for 20 mins in presence of NADPH by LC-MS/MS analysis relative to control. The format is ADME. Conditions: probe testosterone, read-out: Activity. The gist of the method: as §1
Sequence of CYP3A4 (P08684 whole entry): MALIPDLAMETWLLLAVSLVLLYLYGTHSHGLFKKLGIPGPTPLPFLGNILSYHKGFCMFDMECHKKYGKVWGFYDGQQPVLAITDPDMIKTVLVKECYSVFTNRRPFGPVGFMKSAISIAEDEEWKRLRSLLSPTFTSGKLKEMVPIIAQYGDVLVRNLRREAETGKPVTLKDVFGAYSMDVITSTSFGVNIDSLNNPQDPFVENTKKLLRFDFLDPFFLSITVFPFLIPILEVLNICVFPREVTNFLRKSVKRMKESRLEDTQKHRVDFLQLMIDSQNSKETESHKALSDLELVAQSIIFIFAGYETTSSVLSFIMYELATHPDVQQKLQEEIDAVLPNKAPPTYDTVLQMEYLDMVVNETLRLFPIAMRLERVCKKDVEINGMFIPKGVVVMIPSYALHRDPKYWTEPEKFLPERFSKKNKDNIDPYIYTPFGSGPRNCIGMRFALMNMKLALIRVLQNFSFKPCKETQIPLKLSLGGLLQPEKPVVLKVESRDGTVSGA

The target of the next series is CYP2C19 (Homo sapiens, UniProt P33261). As to the kind of experiment: Inhibition of CYP2C19 in human liver microsomes assessed as enzyme remaining activity at 10 uM using mephenytoin as substrate incubated for 20 mins in presence of NADPH by LC-MS/MS analysis relative to control. The format is ADME. As to conditions: probe mephenytoin, read-out: Activity. Put shortly:
as §1

A short description of series [6]: Metabolic stability in rat liver microsomes assessed as parent compound remaining at 1 uM incubated for 30 mins in presence of NADPH by LC-MS/MS analysis. The format is ADME, Microsome. Conditions: read-out: Stabilty. The gist of the method:
(§3)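 Single-point metabolic stability in mouse, rat, dog and human liver microsomes. Compound at 1.0 µM incubated with 1.0 mg/mL protein at 37 °C for 30 min; % parent remaining reported.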

Series [7] in a line: Metabolic stability in mouse liver microsomes assessed as parent compound remaining at 1 uM incubated for 30 mins in presence of NADPH by LC-MS/MS analysis. The series is classed as ADME, Microsome. As to conditions: read-out: Stabilty. The gist of the method:
as §3

Series [8] is described as follows: Metabolic stability in human liver microsomes assessed as parent compound remaining at 1 uM incubated for 30 mins in presence of NADPH by LC-MS/MS analysis. As to conditions: read-out: Stabilty. The format is ADME, Microsome. Put shortly:
as §3

Series [9] addresses T2, Prostaglandin E synthase. The experiment in a line: Inhibition of mPGES-1 activity in IL-1beta stimulated human A549 cells microsomes assessed as reduction in PGE2 production preincubated for 15 mins followed by PGH2 addition and measured after 1 mins by EIA. Set-up: species or system Microsome. Put shortly: (§4)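 Cell-free mPGES-1 assay using microsomal preparation from IL-1β-stimulated A549 cells. Preincubated with compounds or DMSO vehicle for 15 min on ice, then reacted 1 min with substrate. PGE2 production measured by EIA kit. Remaining activity expressed as % of control, mean ± SDs (n = 3).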

Series [10] is described as follows: Metabolic stability in dog liver microsomes assessed as parent compound remaining at 1 uM incubated for 30 mins in presence of NADPH by LC-MS/MS analysis. The format is ADME, Canis lupus familiaris, Microsome. Conditions: read-out: Stabilty. Put shortly: as §3
The target of series [11] is T2, Prostaglandin E synthase. As to the kind of experiment: Inhibition of mPGES-1 activity in IL-1beta stimulated human A549 cells by cell-free assay. Put shortly: as §4
Series [12] in a line: Selectivity index, ratio of IC50 for inhibition of mPGES-1 in human A549 cells assessed as reduction in IL-1beta stimulated PGI2 production to IC50 for inhibition of mPGES-1 in human A549 cells assessed as reduction in IL-1 beta stimulated PGE2 production.
The target of series [13] is T4, Prostaglandin E synthase (Homo sapiens) (UniProt O14684).
T4 sequence (whole entry): T2 sequence (O14684 whole entry)
As to the kind of experiment: Potency index, ratio of MK886 IC50 to test compound IC50 for inhibition of mPGES-1 in human A549 cells microsomes. As to conditions: Microsome.

Sequence of Voltage-gated inwardly rectifying potassium channel KCNH2 (Q12809 whole entry): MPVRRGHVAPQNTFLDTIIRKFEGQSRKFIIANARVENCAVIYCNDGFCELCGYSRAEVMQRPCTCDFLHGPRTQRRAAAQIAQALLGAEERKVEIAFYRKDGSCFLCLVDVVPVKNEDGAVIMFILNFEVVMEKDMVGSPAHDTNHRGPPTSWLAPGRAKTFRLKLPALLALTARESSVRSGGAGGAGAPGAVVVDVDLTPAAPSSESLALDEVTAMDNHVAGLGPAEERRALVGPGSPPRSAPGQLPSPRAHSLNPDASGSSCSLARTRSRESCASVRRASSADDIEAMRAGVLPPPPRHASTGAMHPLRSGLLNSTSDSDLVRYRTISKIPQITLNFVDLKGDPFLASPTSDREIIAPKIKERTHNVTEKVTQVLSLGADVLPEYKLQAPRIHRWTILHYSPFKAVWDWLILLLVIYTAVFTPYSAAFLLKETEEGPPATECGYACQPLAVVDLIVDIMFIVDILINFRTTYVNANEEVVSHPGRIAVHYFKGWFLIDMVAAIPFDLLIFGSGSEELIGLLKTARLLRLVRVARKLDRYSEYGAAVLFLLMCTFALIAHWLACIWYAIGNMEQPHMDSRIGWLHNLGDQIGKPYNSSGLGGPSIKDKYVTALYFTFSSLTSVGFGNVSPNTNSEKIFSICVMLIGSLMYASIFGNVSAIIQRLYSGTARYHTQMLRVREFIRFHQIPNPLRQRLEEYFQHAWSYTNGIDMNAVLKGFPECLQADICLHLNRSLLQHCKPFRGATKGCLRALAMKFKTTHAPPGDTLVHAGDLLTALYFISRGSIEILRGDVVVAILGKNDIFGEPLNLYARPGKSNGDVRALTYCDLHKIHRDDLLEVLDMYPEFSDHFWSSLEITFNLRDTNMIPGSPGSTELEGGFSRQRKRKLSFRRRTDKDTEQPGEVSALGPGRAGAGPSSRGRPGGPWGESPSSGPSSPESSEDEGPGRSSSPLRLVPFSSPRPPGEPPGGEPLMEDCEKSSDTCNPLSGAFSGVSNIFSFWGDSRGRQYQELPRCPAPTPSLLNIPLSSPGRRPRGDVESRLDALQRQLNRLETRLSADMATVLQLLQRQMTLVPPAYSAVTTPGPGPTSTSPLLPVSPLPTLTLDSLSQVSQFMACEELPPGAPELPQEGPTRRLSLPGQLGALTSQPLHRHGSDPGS
Sequence of CYP2C9 (P11712 whole entry): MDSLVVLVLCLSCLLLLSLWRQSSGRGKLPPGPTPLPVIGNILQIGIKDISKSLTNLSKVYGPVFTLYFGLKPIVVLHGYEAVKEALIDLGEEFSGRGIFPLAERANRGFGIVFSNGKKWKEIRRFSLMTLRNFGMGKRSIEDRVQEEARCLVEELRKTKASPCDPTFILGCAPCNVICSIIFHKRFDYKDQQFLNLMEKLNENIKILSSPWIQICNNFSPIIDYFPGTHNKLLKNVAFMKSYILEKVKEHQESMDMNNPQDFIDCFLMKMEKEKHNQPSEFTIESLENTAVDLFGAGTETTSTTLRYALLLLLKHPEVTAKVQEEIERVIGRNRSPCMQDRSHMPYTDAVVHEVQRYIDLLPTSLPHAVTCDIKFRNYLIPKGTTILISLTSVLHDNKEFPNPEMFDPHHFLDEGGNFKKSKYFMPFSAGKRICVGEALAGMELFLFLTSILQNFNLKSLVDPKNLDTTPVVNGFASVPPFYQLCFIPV
Sequence of CYP2C19 (P33261 whole entry): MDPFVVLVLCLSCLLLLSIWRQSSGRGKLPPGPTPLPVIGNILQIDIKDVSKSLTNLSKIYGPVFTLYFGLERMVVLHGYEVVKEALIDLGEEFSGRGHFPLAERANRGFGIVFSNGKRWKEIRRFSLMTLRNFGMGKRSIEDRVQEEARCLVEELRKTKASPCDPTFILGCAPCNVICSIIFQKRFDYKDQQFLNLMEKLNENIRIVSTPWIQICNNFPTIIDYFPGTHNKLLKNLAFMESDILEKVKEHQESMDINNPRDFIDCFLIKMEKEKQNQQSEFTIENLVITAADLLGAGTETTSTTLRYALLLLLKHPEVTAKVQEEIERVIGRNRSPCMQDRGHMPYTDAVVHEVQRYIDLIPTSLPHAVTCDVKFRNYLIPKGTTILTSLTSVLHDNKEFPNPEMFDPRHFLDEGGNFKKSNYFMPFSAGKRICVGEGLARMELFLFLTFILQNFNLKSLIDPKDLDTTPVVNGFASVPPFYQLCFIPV

In the case of `CC(C)c1ccc2c(c1)c(SC(C)(C)C)c(CC(C)(C)C(=O)O)n2Cc1ccc(Cl)cc1`, in the series on A549, the Activity is above 1 µM.
Regarding `O=C(Oc1ccc(OCc2ccccc2)cc1)N(Nc1ccccc1)S(=O)(=O)c1ccc(Cl)cc1`, the activity at 20 min, 10 µM is 57.1% on CYP2D6; 88.4% on CYP2C9; 75.7% at CYP1A2; 73.6% at CYP3A4; 77.9% on CYP2C19. The remaining at 0.5 h, 10 µM in series [1] and in series [4] was below 1% throughout. The IC50 is 9600 nM in series [2], 190 nM at Prostaglandin E synthase [3], 60 nM at Prostaglandin E synthase [5] and 610 nM on Prostaglandin E synthase [9]. Moreover, the remaining at 0.5 h, 1 µM in [6] amounted to 16.3%; in series [7], 42.2%; in series [8] it was 66.6%; in series [10] it was 48.5%. Further, the Activity in the series with A549 is above 1 µM.
With `O=C(Oc1ccc(OCc2ccccc2)cc1)N(Nc1cccc(Cl)c1)S(=O)(=O)c1ccc(Cl)cc1`, the IC50 on Prostaglandin E synthase [3] is 150 nM; on Prostaglandin E synthase [9] it was above 30000 nM. For the same compound, in the series with A549, the Activity is above 1 µM.
The corresponding values for `O=C(Nc1ccc(OCc2ccccc2)cc1)N(Cc1ccccc1)S(=O)(=O)c1ccc(Cl)cc1` are 610 nM, above 30000 nM and above 1 µM.
Take `O=C(Oc1ccc(OCc2ccccc2)cc1)N(Cc1ccccc1)S(=O)(=O)c1ccc(Cl)cc1`: the activity at 20 min, 10 µM is above 100% on CYP2D6; 97% at CYP2C9; 99.4% on CYP1A2; above 100% on CYP3A4; 56.9% on CYP2C19. Moreover, the figures for the remaining at 0.5 h, 10 µM in series [1] and in series [4] were above 100% and 2.1%, respectively. In addition, the IC50 was 5200 nM in series [2], 160 nM at Prostaglandin E synthase [3], 340 nM at Prostaglandin E synthase [5] and 7370 nM against Prostaglandin E synthase [11]. Further, the remaining at 0.5 h, 1 µM in series [6] worked out at 44.1%; in series [7] it was 53.4%; in [8], 44.9%; in [10], 37.7%. Moreover, the Activity in the series with A549 is above 1 µM. The “Ratio IC50” value in series [12] is on record as 8.
`O=C(Nc1ccc(OCCCCc2ccccc2)cc1)N(Cc1ccccc1)S(=O)(=O)c1ccc(Cl)cc1`: the activity at 20 min, 10 µM on CYP2D6 amounted to 98.8%; at CYP2C9, 99.9%; at CYP1A2, 69.4%; on CYP3A4, 92.5%; on CYP2C19 it was 8.7%. Further, the remaining at 0.5 h, 10 µM worked out at 45% in series [1] and 1.3% in series [4]. The IC50 in series [2] was above 10000 nM; at Prostaglandin E synthase [3], 240 nM; on Prostaglandin E synthase [9] it was 490 nM. In addition, the Ratio IC50 in series [13] is 8; in series [12], 4. Also, the remaining at 0.5 h, 1 µM in series [6] is 74.5%; in series [7] it was 79%; in [8], above 100%; in series [10] it was 86.4%. Moreover, the Activity in the series on A549 is above 1 µM.

The IC50 is the concentration that gives 50% inhibition.
